# S100A4 inh HTS – blocks human S100A4 binding to myosin IIA peptide. S100A4/TAMRA-MyoIIA peptide fluorescence polarization. inhibition, % at 10.7 µM. hit rate 0.14% among 360,000;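 active = mean inhibition of at least 70% across replicates, with every replicate also reaching that level; inconclusive = mean inhibition reaches 70% but some replicates fall short; inactive = mean inhibition below 70%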
# Target sequence (P26447 whole entry, looked up): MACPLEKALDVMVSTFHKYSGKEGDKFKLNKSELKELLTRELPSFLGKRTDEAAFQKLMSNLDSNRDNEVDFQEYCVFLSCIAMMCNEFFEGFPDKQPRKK
#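 System – human S100A4 monomer protein, biochemical binding assay · Buffer or medium – Calcium-containing HEPES buffer, pH 7.2 · Timing – 5 min between mix addition and reading · Also added – TAMRA-labelled myosin IIA heavy-chain peptide probe, 5 nM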
# E-selectin induc – induces E-selectin expression in human endothelial cells | hit rate 0.37% among 260,000 | HUVEC E-selectin immunofluorescence imaging; normalized: neutral wells 0, TNF-alpha wells 100 | activation, % at 7.58 µM;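 active = mean E-selectin-positive cell signal at least 10% of the positive control, reached in at least 60% of replicates, without over 20% cell loss; inconclusive = no rule given, readout overlaps actives, possibly toxicity-flagged; inactive = the rest, including those meeting only one limit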
#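 System: HUVEC / Compound: single concentration / Signal: immunofluorescence imaging / Read-out: percent E-selectin-positive cells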
# DENV2 CPE rescue – inhibitors of DENV2 cytopathic effect; DENV2-infected cells, cytopathic effect rescue, plate reader; CPE inhibition, % at 9.99 µM; AID 651640; hit rate 1.7% among 350,000; in the data active = CPE inhibition above about 20%, passing the limit was not always enough; inconclusive = no clear call, values can overlap the other calls; tested in BHK-21 cells;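 also: 0% = median of neutral control wells and 100% = median of positive control wells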
# Xi reactivation – X-chromosome reactivation activator; XiGFP mouse fibroblasts, % GFP-positive cells imaging, 3 d; cells co-treated with 5-aza-dC sensitizer; scaled so ellipticine positive control = 100%; hit rate 0.055% among 360,000; activation, % at 7.58 µM; AID 743238;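 active = mean normalized replicate activation at least 10% and every replicate at or above 10%; inconclusive = only one of the two criteria met; inactive = mean below 10% and not all replicates reach 10%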;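 also: 0% = median of on-plate neutral control wells and 100% = ellipticine 6 µM median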
#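 System: 68-5-11 XiGFP fibroblast line; Timing: 3 days compound exposure; Compound dosing: one concentration, pinned; Benchmarks: positive control ellipticine, 6 µM final; Buffer or medium: DMEM containing 5-aza-dC.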
# Active calls of the source: *; u = inconclusive; x = not tested or not shown; + = active, no number. Rows were chosen to be rich in hits. Some 2% of all compounds tested hit in one or more screens of this group.
SMILES,S100A4 inh HTS,E-selectin induc,DENV2 CPE rescue,Xi reactivation
CN(C)c1ccc(C(=O)NN2C(=O)c3ccccc3C2=O)cc1,0,0,5,0
CCC(=O)N1C[C@@H]2[C@H](c3ccccc31)[C@H](CO)N2Cc1ccccc1OC,2,0,35*,0
Cc1noc(C)c1NC(=O)N[C@@H]1CC[C@@H](CCNC(=O)C2CCCCC2)O[C@@H]1CO,1,0,-1,0
CC1=NN(c2cccc(F)c2)C(=O)/C1=C/c1ccc(N(C)C)cc1,-4,x,1,0
COc1ccccc1-[n+]1c(C)cc(/C=C2\Sc3ccccc3N2C)cc1C,-4,-4,15,101*
CC(C)NC(=O)Nc1ccc2c(c1)CC(=O)N([C@@H](C)CO)C[C@H](C)[C@@H](CN(C)Cc1ccc(Cl)c(Cl)c1)O2,-2,-26,-2,0
C[C@@H]1CN([C@@H](C)CO)C(=O)c2cccc(NC(=O)C3CCCCC3)c2O[C@H]1CN(C)Cc1ccc2c(c1)OCO2,16,0,21*,-1
CC1(C(=O)NS(=O)(=O)c2cccc(F)c2)CCN1C(=O)c1ccco1 (stereo not drawn),-8,0,14,0
CC(C)C#Cc1ccc([C@H]2[C@H](CO)N3CCCCN(CC4CC4)C[C@@H]23)cc1,-9,0,26*,0
O=C1c2ccccc2[C@@H]2C[C@@H](O)[C@H](Nc3cccc4ccccc34)CCN12,-3,1,26*,0
Cc1csc(=O)n1CC(=O)OCc1nnc(-c2ccc(Cl)cc2)o1,+,0,4,0
CC(C)NC(=O)Nc1ccc2c(c1)CC(=O)N([C@@H](C)CO)C[C@@H](C)[C@@H](CN(C)Cc1ccc(Cl)c(Cl)c1)O2,5,-8,1,0
O=C(Cc1cccnc1)N[C@H]1CC[C@H](CCn2cc(Cc3ccccc3)nn2)O[C@@H]1CO,-2,0,77*,0
Cc1noc(C)c1S(=O)(=O)Nc1ccc2c(c1)C(=O)N([C@@H](C)CO)C[C@@H](C)[C@@H](CN(C)S(=O)(=O)c1cn(C)cn1)OCCCC[C@H](C)O2,-11,x,-3,0
COc1cccc([C@@H]2CC=C(C(=O)O)[C@H](c3ccc(C)cc3)N2S(=O)(=O)c2ccc(C)cc2)c1,2,x,-5,0
Cc1noc(C)c1NC(=O)N[C@@H]1CC[C@@H](CC(=O)NCCCN(C)C)O[C@H]1CO,-9,-1,1,0
C=Cc1cnc([N+](=O)[O-])n1C,2,0,-5,88*
C[C@@H]1CN([C@@H](C)CO)C(=O)c2cc(NS(=O)(=O)c3cccs3)ccc2O[C@@H](C)CCCCO[C@@H]1CN(C)S(=O)(=O)c1cn(C)cn1,-1,0,34*,0
CCN(CC)c1ccc(/C=N/N2C(=O)c3ccccc3C2=O)cc1,x,x,x,2
Cc1ccc(S(=O)(=O)N2CCCCC2)cc1NC(=O)c1ccc2ccccc2n1,0,0,-4,0
N#Cc1cccc(-c2ccc3c(c2)[C@H]2[C@H](CCN2S(=O)(=O)c2cccc(F)c2)[C@@H](CO)N3)c1,1,0,8,0
COc1ccc(C(=O)OCC(=O)NCc2cccs2)c(OC)c1OC,-4,0,-3,0
CNC[C@@H]1OCCCC[C@H](C)Oc2ccc(NS(=O)(=O)c3c(C)noc3C)cc2C(=O)N([C@@H](C)CO)C[C@@H]1C,x,0,132*,0
COc1ccc(CCNC(=O)/C=C\c2ccccc2)cc1OC,6,2,0,0
CC(C)Sc1nc2c(cnn2-c2ccccc2)c(=O)[nH]1,-4,0,2,0
SMILES,S100A4 inh HTS,E-selectin induc,DENV2 CPE rescue,Xi reactivation
C[C@H](CO)N1C[C@H](C)[C@@H](CN(C)C(=O)NC2CCCCC2)Oc2ccc(NC(=O)Nc3ccccc3)cc2CC1=O,-2,0,46*,-1
Oc1c(N=Nc2ccc(F)cc2)ccc2ccccc12,-2,x,-6,0
CCn1c2c(n(C(C)=O)c1=O)C[C@@H](c1ccccc1)[C@@H](C)[C@@H](C(=O)N1CCCC1)C2,-3,0,50*,0
OC[C@H]1[C@@H]2c3ccccc3NC[C@@H]2N1CC1CCOCC1,-9,0,22*,0
Cc1noc(C)c1NC(=O)N1C[C@@H](O)COC[C@H]2O[C@@H](CC(=O)N[C@H]3CCN(Cc4ccccc4)C3)CC[C@@H]21,x,x,x,0
COc1ccc(CN(C)C[C@H]2OCCCC[C@H](C)Oc3ccc(NS(=O)(=O)c4ccc(Cl)cc4)cc3C(=O)N([C@@H](C)CO)C[C@H]2C)cc1,-1,x,-7,0
CN(c1cccc(NC(=O)c2ccc(N(C)S(=O)(=O)c3ccccc3)cc2)c1)S(C)(=O)=O,3,-1,-3,0
O=C(C[C@@H]1C[C@H]2c3cc(NC(=O)C4CCC4)ccc3O[C@H]2[C@@H](CO)O1)NCCN1CCCCC1,1,0,8,0
CC(=O)N[C@@H]1C[C@@H]2O[C@H](CO)CC[C@@H]2O[C@@H]1CCc1ccc(C#CC2(O)CCCC2)cc1,6,x,21*,x
COCC#Cc1cnc2c(c1)C(=O)N([C@@H](C)CO)C[C@H](C)[C@@H](CN(C)C(=O)C1CCC1)O2,-1,0,2,0
Nc1c(C(=O)c2ccc(Cl)cc2)sc2nsc(SCCN3CCOCC3)c12,-3,x,-9,0
N#C[C@@H]1[C@@H](c2ccccc2-c2ccc(F)cc2)[C@H](CO)N1c1ncc(-c2ccccc2)s1,-7,0,76*,0
COc1cc2cnc(-c3ccccc3)c(C(=O)c3ccc(F)cc3)c2cc1OC,-1,0,-8,0
O=[N+]([O-])c1ccc(/C=C/C2=NN(c3ccccc3)C(c3ccco3)C2)cc1 (stereo not drawn),x,x,x,89*
COc1ccc(NC(=O)Nc2ccc3c(c2)CC(=O)N([C@@H](C)CO)C[C@H](C)[C@@H](CN(C)S(C)(=O)=O)O3)cc1,-6,x,8,-1
C[C@@H]1CN([C@@H](C)CO)C(=O)c2cc(C#CCc3ccccc3)cnc2O[C@@H]1CN(C)CC1CC1,121*,0,4,0
CCS(=O)(=O)N1CCCCN2[C@@H](CO)[C@@H](c3ccc(-c4ccc(C#N)cc4)cc3)[C@@H]2C1,-8,0,45*,0
C[C@H](CO)N1C[C@H](C)[C@H](CN(C)Cc2cccc(C(=O)O)c2)Oc2cc(C3=CCCC3)ccc2S1(=O)=O,-5,0,44*,1
CC(=O)Nc1ccc(NC(=O)c2ccccc2CCc2ccccc2)cc1,-4,5,1,0
CN1CCN(C(=O)C[C@@H]2CC[C@H]3[C@@H](COC[C@H](O)CN3C(=O)C3CCCC3)O2)CC1,-54,0,76*,0
